# Laboratory results taken from ChEMBL document CHEMBL4825685, “Structure activity relationship (SAR) study identifies a quinoxaline urea analog that modulates IKKβ phosphorylation for pancreatic cancer therapy” (Eur J Med Chem, 2021).
# Active and inactive are the calls of the source. No cut-off for these calls is given here.
# How the values were obtained:
# MIA PaCa-2 [1] = experiment: Induction of apoptosis in human MIA PaCa-2 cells assessed as increase in caspase 3/7 activation at 10 uM incubated for 24 hrs by Caspase-Glo assay; assay type: functional, cell-based
# How it was run: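 MiaPaCa2 cells (2.5 × 10⁴/well) attached overnight, then treated 24 h at 0.1% final DMSO. alamarBlue added at 21 h for 3 h and fluorescence read at 560/590. Caspase-Glo luminescence read 2 h later. Luminescence ×100/fluorescence normalized to DMSO average, n = 3.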
# [2] = AUC (0 to infinity) in CD1 mouse at 20 mg/kg, po measured up to 24 hrs measured by LC/MS-MS analysis; assay type: ADME, organism-based; design: route oral, dose 20 mg/kg, time <=24; details: in vivo
# How it was run: (§1)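 Oral 20 mg/kg given in DMSO:PEG400:H2O 1:4:5. Mice killed at 0.083, 0.25, 0.5, 1, 2, 4, 8 and 24 h and plasma analysed by LC/MS/MS with a carbamazepine internal standard. Parameters derived by non-compartmental analysis.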
# MIA PaCa-2 [3] = experiment: Anti-migration activity in human MIA PaCa-2 cells at 5 uM measured upto 48 hrs by microscopy based wound scratch method; assay type: functional, cell-based; details: time hrs <=48
# [4] = Cmax in CD1 mouse at 20 mg/kg, po measured up to 24 hrs measured by LC/MS-MS analysis; assay type: ADME, organism-based; design: route oral, dose 20 mg/kg, time <=24; details: in vivo; how it was run: as §1
# MIA PaCa-2 [5] = experiment: Antitumor activity against human MIA PaCa-2 cells xenografted in Foxn1nu athymic nude mouse assessed as reduction in tumor volume at 40 mg/kg, po administered for 4 weeks by digital caliper method relative to control; assay type: functional; design: scale not given: the % may be the effect or the level left
# How it was run: (§2)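 MiaPaCa2 cells (2.5 × 10⁶, with Matrigel 2:1) implanted s.c. in the left flank. Mice randomized at day 20, n = 6 per group. Compound given orally once daily; gemcitabine 15 mg/kg i.p. every 72 h where combined; vehicle 100 µl orally. Tumors measured by caliper every 3 days (1/2 × L × W²). Tumors weighed after sacrifice after day 27. Unpaired t-test.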
# MIA PaCa-2 [6] = experiment: Antitumor activity against human MIA PaCa-2 cells xenografted in Foxn1nu athymic nude mouse assessed as reduction in proliferation index at 40 mg/kg, po administered for 4 weeks by Ki67 staining based assay; assay type: functional, organism-based
# How it was run: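 Same xenograft and dosing design. Formalin-fixed paraffin sections (5 µm) stained with anti-Ki-67. Percentage of Ki-67-positive cells counted in 4 fields per tumor, n = 5. Unpaired t-test.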
# [7] = molecular target: T1, Inhibitor of nuclear factor kappa-B kinase subunit beta (Homo sapiens, UniProt O14920); experiment: Inhibition of TNFalpha-induced IKKbeta mediated NF-kappaB activation in human Pancreatic cancer cells by luciferase reporter gene assay; design: species or system Pancreatic cancer cell
# T1 sequence (O14920 whole entry): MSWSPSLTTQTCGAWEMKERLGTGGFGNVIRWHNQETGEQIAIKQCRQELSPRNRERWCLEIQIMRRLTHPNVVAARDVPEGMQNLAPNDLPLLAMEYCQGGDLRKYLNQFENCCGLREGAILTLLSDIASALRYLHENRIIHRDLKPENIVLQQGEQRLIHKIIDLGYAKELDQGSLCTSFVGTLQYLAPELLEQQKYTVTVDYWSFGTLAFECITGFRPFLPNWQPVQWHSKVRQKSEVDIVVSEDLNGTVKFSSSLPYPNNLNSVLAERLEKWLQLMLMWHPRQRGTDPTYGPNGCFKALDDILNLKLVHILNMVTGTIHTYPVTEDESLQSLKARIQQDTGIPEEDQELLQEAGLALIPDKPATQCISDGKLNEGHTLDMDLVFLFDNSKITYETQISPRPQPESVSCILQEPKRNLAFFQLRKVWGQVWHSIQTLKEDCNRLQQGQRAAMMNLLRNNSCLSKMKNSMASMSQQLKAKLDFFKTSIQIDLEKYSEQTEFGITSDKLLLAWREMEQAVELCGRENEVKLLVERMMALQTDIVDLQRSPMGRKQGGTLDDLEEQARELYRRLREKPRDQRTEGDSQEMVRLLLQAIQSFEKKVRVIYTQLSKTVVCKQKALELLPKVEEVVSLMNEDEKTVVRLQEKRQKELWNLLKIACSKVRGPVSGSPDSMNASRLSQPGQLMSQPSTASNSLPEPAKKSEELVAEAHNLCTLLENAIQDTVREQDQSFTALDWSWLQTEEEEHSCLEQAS
# [8] = Oral bioavailability in CD1 mouse at 20 mg/kg measured up to 24 hrs measured by LC/MS-MS analysis; assay type: ADME, organism-based; details: in vivo
# How it was run: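 %F taken from oral (20 mg/kg, DMSO:PEG400:H2O 1:4:5) and intravenous (10 mg/kg, DMSO:PEG400:H2O 1:5:4) AUC0-∞. Plasma sampled from 0.083 to 24 h and quantified by LC/MS/MS with a carbamazepine internal standard. Non-compartmental analysis.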
# [9] = Half life in CD1 mouse at 10 mg/kg, iv measured up to 24 hrs measured by LC/MS-MS analysis; assay type: ADME, organism-based; details: in vivo
# How it was run: (§3)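 Single intravenous 10 mg/kg dose in DMSO:PEG400:H2O 1:5:4. Mice killed at 0.083, 0.25, 0.5, 1, 2, 4, 8 and 24 h. Plasma levels measured by LC/MS/MS against a carbamazepine internal standard. Parameters derived by non-compartmental analysis.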
# MIA PaCa-2 [10] = experiment: Induction of cell death in human MIA PaCa-2 cells measured after 24 hrs by fluorescent microscopy; assay type: functional, cell-based
# How it was run: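 MiaPaCa2 cells treated with 5 and 10 µM for 24 h, then stained with calcein-AM plus ethidium homodimer-1 for 30 min. Live and dead cells imaged by fluorescence microscopy. Dead/total cell ratio computed, n = 3. Two-way ANOVA with Bonferroni test.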
# [11] = MRT (0 to infinity) in CD1 mouse at 20 mg/kg, po measured up to 24 hrs measured by LC/MS-MS analysis; assay type: ADME, organism-based; details: in vivo; how it was run: as §1
# MIA PaCa-2 [12] = experiment: Antitumor activity against human MIA PaCa-2 cells xenografted in Foxn1nu athymic nude mouse assessed as reduction in tumor volume at 40 mg/kg, po administered for 4 weeks in combination gemcitabine by digital caliper method relative to control; assay type: functional; details: MIA PaCa-2, po, 672 h; how it was run: as §2
# [13] = Tmax in CD1 mouse at 20 mg/kg, po measured up to 24 hrs measured by LC/MS-MS analysis; assay type: ADME, organism-based; details: in vivo; how it was run: as §1
# [14] = AUC (0 to infinity) in CD1 mouse at 10 mg/kg, iv measured up to 24 hrs measured by LC/MS-MS analysis; assay type: ADME, organism-based; design: route intravenous, dose 10 mg/kg, time <=24; details: in vivo; how it was run: as §3
# [15] = molecular target: T2, Inhibitor of nuclear factor kappa-B kinase subunit beta (Homo sapiens) (UniProt O14920); experiment: Inhibition of IKKbeta phosphorylation in human Pancreatic cancer cells at 5 uM by Western blot analysis; details: Pancreatic cancer cell, time hrs <=24, TDE = time-dependent effect
# T2 sequence (whole entry): T1 sequence (O14920 whole entry)
# How it was run: (§4)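 T3M4 cells treated at 0.5–5.0 µM for 6 h, or at 5 µM for 0.5–24 h. Lysates (40 µg protein) run on 4–20% SDS-PAGE and transferred to PVDF. Blots probed for p-IKKβ and IKKβ with β-actin loading control, chemiluminescent detection.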
# MIA PaCa-2 [16] = experiment: Antitumor activity against human MIA PaCa-2 cells xenografted in Foxn1nu athymic nude mouse assessed as reduction in tumor weight at 40 mg/kg, po administered for 4 weeks in combination gemcitabine […]; assay type: functional; details: MIA PaCa-2, po, 672 h; how it was run: as §2
# [17] = AUClast in CD1 mouse at 20 mg/kg, po measured up to 24 hrs measured by LC/MS-MS analysis; assay type: ADME, organism-based; design: route oral, dose 20 mg/kg, time <=24; details: in vivo; how it was run: as §1
# [18] = AUClast in CD1 mouse at 10 mg/kg, iv measured up to 24 hrs measured by LC/MS-MS analysis; assay type: ADME, organism-based; design: route intravenous, dose 10 mg/kg, time <=24; details: in vivo; how it was run: as §3
# [19] = Volume of distribution at steady state in CD1 mouse at 10 mg/kg, iv measured up to 24 hrs measured by LC/MS-MS analysis; assay type: ADME, organism-based; details: in vivo, read-out: Vdss; how it was run: as §3
# MIA PaCa-2 [20] = experiment: Antiproliferative activity against human MIA PaCa-2 cells assessed as growth inhibition after 72 hrs by PrestoBlue dye based fluorescence assay; assay type: functional
# [21] = molecular target: T2, Inhibitor of nuclear factor kappa-B kinase subunit beta (Homo sapiens); experiment: Inhibition of IKKbeta phosphorylation in human Pancreatic cancer cells measured after 6 hr by Western blot analysis; details: Pancreatic cancer cell, dose 0.5-5 µM; how it was run: as §4
# [22] = Half life in CD1 mouse at 20 mg/kg, po measured up to 24 hrs measured by LC/MS-MS analysis; assay type: ADME, organism-based; details: in vivo; how it was run: as §1
# Mus musculus = experiment: In vivo inhibition of IKKbeta in Foxn1nu athymic nude mouse xenografted with human MIA PaCa-2 cells assessed as reduction in p-IKKbeta level at 40 mg/kg, po administered for 4 weeks by immunohistochemistry analysis; assay type: functional, organism-based
# How it was run: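 Same xenograft tissue. Paraffin sections antigen-retrieved in citrate pH 6.0 and stained with p-IKKβ antibody overnight at 4 °C, then HRP secondary. Histoscore (0–15) = proportion score × intensity score (0–3), n = 5. Unpaired t-test.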
# [23] = MRT (0 to infinity) in CD1 mouse at 10 mg/kg, iv measured up to 24 hrs measured by LC/MS-MS analysis; assay type: ADME, organism-based; details: in vivo; how it was run: as §3
# [24] = Antiproliferative activity against human T3M4 cells assessed as growth inhibition after 72 hrs by PrestoBlue dye based fluorescence assay; assay type: functional
# [25] = Cmax in CD1 mouse at 10 mg/kg, iv measured up to 24 hrs measured by LC/MS-MS analysis; assay type: ADME, organism-based; design: route intravenous, dose 10 mg/kg, time <=24; details: in vivo; how it was run: as §3
# MIA PaCa-2 [26] = experiment: Antitumor activity against human MIA PaCa-2 cells xenografted in Foxn1nu athymic nude mouse assessed as reduction in tumor weight at 40 mg/kg, po administered for 4 weeks […] relative to control; assay type: functional; design: scale not given: the % may be the effect or the level left; how it was run: as §2
# MIA PaCa-2 [27] = experiment: Antitumor activity against human MIA PaCa-2 cells xenografted in Foxn1nu athymic nude mouse assessed as reduction in tumor volume at 15 mg/kg, ip administered every 3 days for 4 weeks by digital caliper method relative to control; assay type: functional; design: scale not given: the % may be the effect or the level left
# How it was run: (§5)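 MiaPaCa2 cells (2.5 × 10⁶, mixed 2:1 with Matrigel) implanted subcutaneously in left flank; randomised 20 days later (n = 6/group). Gemcitabine 15 mg/kg i.p. every 72 h against vehicle (100 µl daily orally). Tumour volume measured every 3 days by caliper as 1/2 × length × width² (mm³); mice sacrificed after 27th treatment day and tumours weighed; unpaired Student's t-test.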
# MIA PaCa-2 [28] = experiment: Antitumor activity against human MIA PaCa-2 cells xenografted in Foxn1nu athymic nude mouse assessed as reduction in tumor weight at 15 mg/kg, ip administered every 3 days for 4 weeks […]; assay type: functional; design: scale not given: the % may be the effect or the level left; how it was run: as §5
structure (smiles),measurement,setting,value
Cc1ccc2nc(NCCN)c3ncc(C)n3c2c1,Activity,MIA PaCa-2 [1],inactive
Cn1cc(-c2cnc3ccc(NC(=O)Nc4cccc(C(F)(F)F)c4F)cc3n2)cn1,AUC(0-inf),[2],8010 ng·h/mL
same,Activity,MIA PaCa-2 [3],Active
same,Cmax,[4],700 ng/mL
same,Activity,MIA PaCa-2 [5],75%
same,Activity,MIA PaCa-2 [6],Active
same,IC50,[7],3300 nM
same,bioavailability,[8],17.6%
same,half-life,[9],2.7 h
same,Activity,MIA PaCa-2 [10],Dose-Dependent Effect
same,MRT inf,[11],6.3 h
same,inhibition in vivo at 40 mg/kg,MIA PaCa-2 [12],> 90%
same,Tmax,[13],6 h
same,AUC(0-inf),[14],22800 ng·h/mL
same,inhibition,[15],Tde
same,inhibition in vivo at 40 mg/kg,MIA PaCa-2 [16],> 90%
same,AUC(0-t) at 24 h,[17],7990 ng·h/mL
same,AUC(0-t) at 24 h,[18],20300 ng·h/mL
same,Vd,[19],2 L/kg
same,Activity,MIA PaCa-2 [1],Active
same,GI50,MIA PaCa-2 [20],2800 nM
same,inhibition,[21],Dose-Dependent Effect
same,half-life,[22],2.5 h
same,Activity,Mus musculus,Active
same,MRT inf,[23],4.5 h
same,GI50,[24],1700 nM
same,Cmax,[25],5980 ng/mL
same,Activity,MIA PaCa-2 [26],75%
Nc1ccn([C@@H]2O[C@H](CO)[C@@H](O)C2(F)F)c(=O)n1 [GEMCITABINE],Activity,MIA PaCa-2 [27],45%
same,Activity,MIA PaCa-2 [28],45%
Cc1cc(NC(=O)Nc2ccc3ncc(-c4cnn(C)c4)nc3c2)ccc1F,Activity,MIA PaCa-2 [1],inactive
Cn1cc(-c2cnc3ccc(NC(=O)Nc4cccc(C(F)(F)F)c4)cc3n2)cn1,Activity,MIA PaCa-2 [1],inactive
